From ChEMBL document CHEMBL5724801, “EUbOPEN Chemogenomics Library - Multiplex” (2024)
Several values for one entry are separate records, joined by “and”; a condition that tells them apart may be missing. Identical values can stand only once.

Tests used:
HEK-293T = assay: Multiplex assay against HEK293T; format: toxicity, cell-based; conditions: human
Procedure, shortened: (§1)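 Four dyes were applied at seeding to live cells: Hoechst33342, BioTracker Green Microtubule Cytoskeleton Dye, MitoTracker Red and Annexin V Alexa Fluor 680. Imaging after compound addition used a CQ1 microscope at 37°C and 5% CO2. CellPathfinder machine-learning gating then sorted cells into Hoechst high-intensity objects or normal cells, normal cells into healthy, pyknosed or fragmented nuclei, and pyknosed cells into mitotic or apoptotic, with tubulin, mitochondrial-mass and membrane-permeability phenotypes given as per cents of healthy-nucleus cells.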

U2OS = assay: Multiplex assay against U2OS; format: toxicity, cell-based; conditions: human; procedure, shortened: as §1
[1] = 24 h, 10 µM, compound concentration 10 uM
[2] = 48 h, 1 µM, compound concentration 1 uM
[3] = 48 h, 10 µM, compound concentration 10 uM
[4] = 12 h, 1 µM, compound concentration 1 uM
[5] = 12 h, 10 µM, compound concentration 10 uM
[6] = 24 h, 1 µM, compound concentration 1 uM

SMILES: CCC(=O)OCC(=O)[C@@]1(OC(=O)CC)[C@@H](C)C[C@H]2[C@@H]3CCC4=CC(=O)C=C[C@]4(C)[C@@]3(Cl)[C@@H](O)C[C@@]21C [BECLOMETHASONE DIPROPIONATE]
- Population Fragmented Nuclei (%) (HEK-293T; [1]): 13% and 5%
- Population Healthy Nuclei (%) (HEK-293T; [1]): 65% and 71%
- Population Hoechst High Intensity Objects (%) (HEK-293T; [1]): 11% and 9%
- Population Membrane Permeable-Phenotype (%) (HEK-293T; [1]): 0%
- Population Mitochondria Different-Phenotype (%) (HEK-293T; [1]): 89% and 97%
- Population Mitotic Cells (%) (HEK-293T; [1]): 44% and 37%
- Population Normal (%) (HEK-293T; [1]): 88% and 90%
- Population Pyknosed Nuclei (%) (HEK-293T; [1]): 21% and 23%
- Population Tubulin-Different-Phenotype (%) (HEK-293T; [1]): 73% and 43%
- Total Cell Count (HEK-293T; [1]): 270 and 243
- Population Apoptotic (%) (HEK-293T; [2]): 30% and 31%
- Population Fragmented Nuclei (%) (HEK-293T; [2]): 11% and 12%
- Population Healthy Nuclei (%) (HEK-293T; [2]): 78% and 79%
- Population Hoechst High Intensity Objects (%) (HEK-293T; [2]): 4% and 3%
- Population Membrane Permeable-Phenotype (%) (HEK-293T; [2]): 0%
- Population Mitochondria Different-Phenotype (%) (HEK-293T; [2]): 28% and 32%
- Population Mitotic Cells (%) (HEK-293T; [2]): 69% and 68%
- Population Normal (%) (HEK-293T; [2]): 95% and 96%
- Population Pyknosed Nuclei (%) (HEK-293T; [2]): 9% and 8%
- Population Tubulin-Different-Phenotype (%) (HEK-293T; [2]): 18% and 17%
- Total Cell Count (HEK-293T; [2]): 742 and 655
- Population Apoptotic (%) (HEK-293T; [3]): 67% and 65%
- Population Fragmented Nuclei (%) (HEK-293T; [3]): 14% and 12%
- Population Healthy Nuclei (%) (HEK-293T; [3]): 72%
- Population Hoechst High Intensity Objects (%) (HEK-293T; [3]): 5%
- Population Membrane Permeable-Phenotype (%) (HEK-293T; [3]): 0%
- Population Mitochondria Different-Phenotype (%) (HEK-293T; [3]): 72% and 90%
- Population Mitotic Cells (%) (HEK-293T; [3]): 32% and 34%
- Population Normal (%) (HEK-293T; [3]): 94%
- Population Pyknosed Nuclei (%) (HEK-293T; [3]): 13% and 15%
- Population Tubulin-Different-Phenotype (%) (HEK-293T; [3]): 43% and 62%
- Total Cell Count (HEK-293T; [3]): 347 and 283
- Population Apoptotic (%) (U2OS; [4]): 84% and 71%
- Population Fragmented Nuclei (%) (U2OS; [4]): 23% and 18%
- Population Healthy Nuclei (%) (U2OS; [4]): 64% and 75%
- Population Hoechst High Intensity Objects (%) (U2OS; [4]): 1% and 0%
- Population Membrane Permeable-Phenotype (%) (U2OS; [4]): 11% and 13%
- Population Mitochondria Different-Phenotype (%) (U2OS; [4]): 4% and 8%
- Population Mitotic Cells (%) (U2OS; [4]): 15% and 28%
- Population Normal (%) (U2OS; [4]): 98% and 99%
- Population Pyknosed Nuclei (%) (U2OS; [4]): 12% and 6%
- Population Tubulin-Different-Phenotype (%) (U2OS; [4]): 6% and 4%
- Total Cell Count (U2OS; [4]): 160 and 111
- Population Apoptotic (%) (U2OS; [5]): 65% and 68%
- Population Healthy Nuclei (%) (U2OS; [5]): 40% and 69%
- Population Hoechst High Intensity Objects (%) (U2OS; [5]): 4%
- Population Membrane Permeable-Phenotype (%) (U2OS; [5]): 67% and 48%
- Population Mitochondria Different-Phenotype (%) (U2OS; [5]): 73% and 97%
- Population Mitotic Cells (%) (U2OS; [5]): 34% and 31%
- Population Normal (%) (U2OS; [5]): 95%
- Population Pyknosed Nuclei (%) (U2OS; [5]): 17% and 18%
- Population Tubulin-Different-Phenotype (%) (U2OS; [5]): 80% and 97%
- Total Cell Count (U2OS; [5]): 176 and 109
- Population Apoptotic (%) (U2OS; [6]): 78% and 87%
- Population Fragmented Nuclei (%) (U2OS; [6]): 21% and 15%
- Population Healthy Nuclei (%) (U2OS; [6]): 67% and 71%
- Population Hoechst High Intensity Objects (%) (U2OS; [6]): 2% and 0%
- Population Membrane Permeable-Phenotype (%) (U2OS; [6]): 2% and 6%
- Population Mitochondria Different-Phenotype (%) (U2OS; [6]): 4% and 5%
- Population Mitotic Cells (%) (U2OS; [6]): 21% and 12%
- Population Normal (%) (U2OS; [6]): 97% and 99%
- Population Pyknosed Nuclei (%) (U2OS; [6]): 10% and 13%
- Population Tubulin-Different-Phenotype (%) (U2OS; [6]): 1% and 3%
- Total Cell Count (U2OS; [6]): 217 and 123
- Population Apoptotic (%) (U2OS; [1]): 74% and 64%
- Population Fragmented Nuclei (%) (U2OS; [1]): 35% and 12%
- Population Healthy Nuclei (%) (U2OS; [1]): 45% and 69%
- Population Hoechst High Intensity Objects (%) (U2OS; [1]): 3% and 9%
- Population Membrane Permeable-Phenotype (%) (U2OS; [1]): 40% and 43%
- Population Mitochondria Different-Phenotype (%) (U2OS; [1]): 72% and 86%
- Population Mitotic Cells (%) (U2OS; [1]): 25% and 35%
- Population Normal (%) (U2OS; [1]): 96% and 90%
- Population Pyknosed Nuclei (%) (U2OS; [1]): 18% and 17%
- Population Tubulin-Different-Phenotype (%) (U2OS; [1]): 66% and 76%
- Total Cell Count (U2OS; [1]): 174 and 106
- Population Apoptotic (%) (U2OS; [2]): 91% and 85%
- Population Fragmented Nuclei (%) (U2OS; [2]): 22% and 10%
- Population Healthy Nuclei (%) (U2OS; [2]): 68% and 75%
- Population Hoechst High Intensity Objects (%) (U2OS; [2]): 2%
- Population Membrane Permeable-Phenotype (%) (U2OS; [2]): 5% and 8%
- Population Mitochondria Different-Phenotype (%) (U2OS; [2]): 2% and 5%
- Population Mitotic Cells (%) (U2OS; [2]): 8% and 14%
- Population Normal (%) (U2OS; [2]): 97%
- Population Pyknosed Nuclei (%) (U2OS; [2]): 9% and 14%
- Population Tubulin-Different-Phenotype (%) (U2OS; [2]): 2% and 3%
- Total Cell Count (U2OS; [2]): 268 and 152
- Population Apoptotic (%) (U2OS; [3]): 80% and 70%
- Population Fragmented Nuclei (%) (U2OS; [3]): 36% and 21%
- Population Healthy Nuclei (%) (U2OS; [3]): 47% and 65%
- Population Hoechst High Intensity Objects (%) (U2OS; [3]): 4% and 6%
- Population Membrane Permeable-Phenotype (%) (U2OS; [3]): 20% and 16%
- Population Mitochondria Different-Phenotype (%) (U2OS; [3]): 26% and 36%
- Population Mitotic Cells (%) (U2OS; [3]): 20% and 29%
- Population Normal (%) (U2OS; [3]): 95% and 93%
- Population Pyknosed Nuclei (%) (U2OS; [3]): 15% and 13%
- Population Tubulin-Different-Phenotype (%) (U2OS; [3]): 14% and 10%
- Total Cell Count (U2OS; [3]): 199 and 131
